Reference: ChEMBL document CHEMBL5038599, “Identification of Thiazoyl Guanidine Derivatives as Novel Antifungal Agents Inhibiting Ergosterol Biosynthesis for Treatment of Invasive Fungal Infections” (J Med Chem, 2021)
Converted amounts (≈) assume the structure as drawn. The source made the active and inactive calls. The calls are words filed in the database; no cut-off is given here.

How the values were obtained:
Aspergillus fumigatus [1] = experiment: Antifungal activity against Aspergillus fumigatus ATCC 204305 assessed as inhibition of fungal growth […] by broth microdilution method; type: functional
Candida albicans = experiment: Antifungal activity against Candida albicans ATCC 90028 assessed as inhibition of fungal growth incubated for 24 hrs by broth microdilution method; type: functional
How it was run: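 Yeast cells were adjusted to about 2 × 10³ CFU/mL and broth microdilution was run for 24 h at 35 °C. Medium was YNB with 2% glucose and complete amino-acid mix, buffered to pH 7.0 with 50 mM MOPS. MIC was the lowest concentration giving >50% growth reduction versus untreated control, read by optical density at 600 nm.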

Aspergillus fumigatus [2] = experiment: Antifungal activity against Aspergillus fumigatus ATCC 204305 assessed as inhibition of fungal growth incubated for 48 hrs by broth microdilution method; conditions: ATCC 204305, 48 h
[3] = Metabolic stability in human liver microsomes assessed as parent compound remaining at 0.5 uM incubated for 30 mins by LC/MS/MS analysis; type: ADME, Microsome; conditions: read-out: Stability
How it was run: (§1)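 Compound at 0.5 μM was incubated with liver microsomes at 0.5 mg protein/mL at 37 °C. Buffer was 50 mM Tris-HCl pH 7.4 with 150 mM KCl, 10 mM MgCl2 and 1 mM NADPH. Reactions were stopped at 0 and 30 min with MeCN/MeOH 1:1. Percent remaining was taken from LC/MS/MS peak area ratio, in duplicate.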

[4] = Metabolic stability in rat liver microsomes assessed as parent compound remaining at 0.5 uM incubated for 30 mins by LC/MS/MS analysis; type: ADME, Microsome; conditions: read-out: Stability; how it was run: as §1
Aspergillus fumigatus [5] = experiment: Antifungal activity against Aspergillus fumigatus ATCC 204305 assessed as inhibition of fungal growth incubated for 48 hrs in presence of 50% heat-inactivated bovine serum by broth microdilution method; type: functional; conditions: ATCC 204305, 48 h, in the assay text read “incubated for 48 hrs” for “incubated for 24 hrs”
How it was run: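 Broth microdilution per CLSI M38-A2 with modifications. Conidia at about 1 × 10⁴ CFU/mL were grown for 48 h at 35 °C in YNB with 2% glucose and complete amino-acid mix, buffered to pH 7.0 with 50 mM MOPS. Medium was with or without 50% heat-inactivated bovine serum. MIC was the lowest concentration giving no visible growth.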

Aspergillus fumigatus [6] = experiment: Antifungal activity against pan-azole resistant Aspergillus fumigatus SR47013 harbouring Cyp51A Y121F mutant assessed as inhibition of fungal growth incubated for 48 hrs by broth microdilution method; conditions: SR47013, 48 h
Mus musculus [7] = experiment: In vivo antifungal activity against Aspergillus fumigatus infected in ICR mouse assessed as log reduction in fungal burden with 18S rRNA in kidney at 30 mg/kg, iv administered at 2 to 50 hrs post-inoculation and measured after 60 hrs by RT-qPCR analysis; type: functional
How it was run: (§2)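 Male ICR mice (5 weeks) were immunosuppressed with intraperitoneal cyclophosphamide, 150 mg/kg on day −4 and 100 mg/kg on day −1. Mice were infected intravenously with about 1.5 × 10⁵ conidia in saline. Tail-vein dosing was at 2, 16, 21, 26, 40, 45 and 50 h, in 5% DMSO/5% Cremophor EL/4% glucose or 5% glucose. Samples were taken at 60 h, five mice per group, and analysed by Dunnett's test against untreated controls.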

Mus musculus [8] = experiment: In vivo antifungal activity against Aspergillus fumigatus infected in ICR mouse assessed as reduction in serum-galactomannan at 30 mg/kg, iv administered at 2 to 50 hrs post-inoculation and measured after 60 hrs by GM analysis; type: functional, organism-based; how it was run: as §2
[9] = Unbound fraction in Sprague-Dawley rat at 0.5 mg/kg, iv measured upto 1440 mins by LC/MS/MS analysis; type: ADME, organism-based; conditions: in vivo
[10] = Clearance in Sprague-Dawley rat at 0.5 mg/kg, iv measured upto 1440 mins by LC/MS/MS analysis; type: ADME, organism-based; conditions: in vivo
[11] = Volume of distribution at steady state in Sprague-Dawley rat at 0.5 mg/kg, iv measured upto 1440 mins by LC/MS/MS analysis; type: ADME, organism-based; conditions: in vivo, read-out: Vdss

SMILES	MIC50 (Aspergillus fumigatus [1]) [µg/mL]	MIC50 (Candida albicans) [µg/mL]	MIC (Aspergillus fumigatus [2]) [µg/mL]	remaining at 0.5 h, 0.5 µM [3] [%]	remaining at 0.5 h, 0.5 µM [4] [%]	other results
O=C(O)c1ccc(-c2nc(-c3csc(N=C4NCCCN4)n3)cs2)cc1	–	–	> 16	–	–	–
Oc1ccccc1-c1nc(-c2csc(N=C3NCCCN3)n2)cs1	–	–	0.5 (≈ 1.4 µM)	30	38	MIC50 (Aspergillus fumigatus [5]): 8 µg/mL
c1ccc(-c2nc(-c3csc(N=C4NCCCN4)n3)cs2)nc1	–	–	16 (≈ 46.7 µM)	–	–	–
CC[C@@H]([C@H](C)O)n1ncn(-c2ccc(N3CCN(c4ccc(OC[C@@H]5CO[C@@](Cn6cncn6)(c6ccc(F)cc6F)C5)cc4)CC3)cc2)c1=O [POSACONAZOLE]	–	–	0.063 (≈ 0.0899 µM)	–	–	MIC50 (Aspergillus fumigatus [6]): 4 µg/mL (≈ 5.71 µM)
Cc1ccc(Oc2ccccc2-c2cnc(N=C3NCCCN3)s2)c(C)c1	> 16	> 16	–	–	–	–
Cc1ccc(Oc2ccccc2-c2csc(N=C3NCCCN3)n2)c(C)c1 [ABAFUNGIN]	2 (≈ 5.28 µM)	< 0.063	–	64	0.2	Activity (Mus musculus [7]): inactive; Activity (Mus musculus [8]): inactive; fraction unbound at 24 h [9]: < 0.001; clearance [10]: 51.4 mL/min/kg; Vd [11]: 4.92 L/kg; MIC50 (Aspergillus fumigatus [6]): 2 µg/mL (≈ 5.28 µM)
CCC(C)n1ncn(-c2ccc(N3CCN(c4ccc(OCC5COC(Cn6cncn6)(c6ccc(Cl)cc6Cl)O5)cc4)CC3)cc2)c1=O (stereo not drawn) [ITRACONAZOLE]	–	–	0.25 (≈ 0.354 µM)	–	–	MIC50 (Aspergillus fumigatus [6]): > 16 µg/mL
c1ccc(-c2cc(-c3csc(N=C4NCCCN4)n3)cs2)cc1	4 (≈ 11.7 µM)	0.063 (≈ 0.185 µM)	–	70	30	–

Further lines, with some results ahead:

MIC50 (Aspergillus fumigatus [1]) [µg/mL]	MIC50 (Candida albicans) [µg/mL]	MIC (Aspergillus fumigatus [2]) [µg/mL]	remaining at 0.5 h, 0.5 µM [3] [%]	remaining at 0.5 h, 0.5 µM [4] [%]	SMILES	other results
> 16	> 16	–	–	–	Cc1ccc(Oc2ccccc2-c2csc(N(C)C)n2)c(C)c1	–
> 16	> 16	–	–	–	Cc1ccc(Oc2ccccc2-c2csc(Nc3ncccn3)n2)c(C)c1	–
> 16	1 (≈ 2.55 µM)	–	–	–	Cc1ccc(Oc2ccccc2-c2csc(N=C3NCCCCN3)n2)c(C)c1	–
–	–	0.5 (≈ 1.46 µM)	78	19	c1cncc(-c2nc(-c3csc(N=C4NCCCN4)n3)cs2)c1	MIC50 (Aspergillus fumigatus [5]): 2 µg/mL
–	–	4 (≈ 11.2 µM)	77	35	Oc1cccc(-c2nc(-c3csc(N=C4NCCCN4)n3)cs2)c1	–
> 16	0.5 (≈ 1.37 µM)	–	–	–	Cc1ccc(Oc2ccccc2-c2csc(N=C3NCCN3)n2)c(C)c1	–
> 16	> 16	–	–	–	CNC(=Nc1nc(-c2ccccc2Oc2ccc(C)cc2C)cs1)NC	–
